Results on 9 compounds are retold here after ChEMBL document CHEMBL3352222, “2-Hexylthio-β,γ-CH2-ATP is an effective and selective NTPDase2 inhibitor” (J Med Chem, 2014).

The target of data set [1] is T1, NTPDase3 (ectonucleoside triphosphate diphosphohydrolase 3) (Homo sapiens, UniProt O75355).
T1 sequence (O75355 whole entry): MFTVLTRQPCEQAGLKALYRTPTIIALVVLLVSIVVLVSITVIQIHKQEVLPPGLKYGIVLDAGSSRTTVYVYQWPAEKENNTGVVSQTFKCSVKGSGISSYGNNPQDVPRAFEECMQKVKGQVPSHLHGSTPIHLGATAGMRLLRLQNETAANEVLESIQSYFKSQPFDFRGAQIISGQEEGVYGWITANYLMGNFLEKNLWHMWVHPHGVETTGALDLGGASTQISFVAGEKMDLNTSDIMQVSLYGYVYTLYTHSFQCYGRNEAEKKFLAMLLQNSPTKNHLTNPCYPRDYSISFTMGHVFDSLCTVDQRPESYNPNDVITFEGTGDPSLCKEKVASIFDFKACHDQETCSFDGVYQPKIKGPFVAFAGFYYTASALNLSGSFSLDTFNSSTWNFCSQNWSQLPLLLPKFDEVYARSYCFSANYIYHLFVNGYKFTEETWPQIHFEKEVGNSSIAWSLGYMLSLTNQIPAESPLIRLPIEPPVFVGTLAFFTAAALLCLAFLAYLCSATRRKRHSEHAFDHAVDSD
The experiment in a line: Stability assessed as human NTPDase3-mediated compound hydrolysis. The format is ADME. Conditions: human NTPDase3 enzyme, read-out: Drug degradation. The essentials:
(§1)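 Each analogue offered as substrate to recombinant human NTPDase (COS-7 transfected cell protein extracts) at 37 °C, pH 7.4 Ca2+/Tris medium, 15 min; Pi released measured by malachite green at 630 nm; hydrolysis expressed relative to ATP set as 100%; mean ± SD of three independent experiments, each in duplicate.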

The target in data set [2] is T2, NTPDase1 (ectonucleoside triphosphate diphosphohydrolase 1) (Homo sapiens, UniProt P49961).
T2 sequence (P49961 whole entry): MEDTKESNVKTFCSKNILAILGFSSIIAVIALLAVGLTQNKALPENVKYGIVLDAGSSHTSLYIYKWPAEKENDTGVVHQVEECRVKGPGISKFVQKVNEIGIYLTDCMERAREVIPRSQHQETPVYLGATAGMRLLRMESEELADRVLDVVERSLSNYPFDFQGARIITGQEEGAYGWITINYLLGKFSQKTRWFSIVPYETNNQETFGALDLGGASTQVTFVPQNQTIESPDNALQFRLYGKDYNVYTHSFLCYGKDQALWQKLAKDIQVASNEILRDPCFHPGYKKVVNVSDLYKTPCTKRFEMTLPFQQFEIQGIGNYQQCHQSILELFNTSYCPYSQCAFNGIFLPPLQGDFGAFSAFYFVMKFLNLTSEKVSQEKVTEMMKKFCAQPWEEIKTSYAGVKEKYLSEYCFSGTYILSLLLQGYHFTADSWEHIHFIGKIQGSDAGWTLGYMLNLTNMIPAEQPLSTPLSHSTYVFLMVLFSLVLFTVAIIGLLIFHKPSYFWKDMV
The experiment in a line: Stability assessed as human NTPDase1-mediated compound hydrolysis. In kind it is ADME. As to conditions: human NTPDase1 enzyme, read-out: Drug degradation. The essentials: as §1

The target in data set [3] is T3, Ectonucleotide pyrophosphatase/phosphodiesterase family member 1 (Homo sapiens) (UniProt P22413).
T3 sequence (whole entry): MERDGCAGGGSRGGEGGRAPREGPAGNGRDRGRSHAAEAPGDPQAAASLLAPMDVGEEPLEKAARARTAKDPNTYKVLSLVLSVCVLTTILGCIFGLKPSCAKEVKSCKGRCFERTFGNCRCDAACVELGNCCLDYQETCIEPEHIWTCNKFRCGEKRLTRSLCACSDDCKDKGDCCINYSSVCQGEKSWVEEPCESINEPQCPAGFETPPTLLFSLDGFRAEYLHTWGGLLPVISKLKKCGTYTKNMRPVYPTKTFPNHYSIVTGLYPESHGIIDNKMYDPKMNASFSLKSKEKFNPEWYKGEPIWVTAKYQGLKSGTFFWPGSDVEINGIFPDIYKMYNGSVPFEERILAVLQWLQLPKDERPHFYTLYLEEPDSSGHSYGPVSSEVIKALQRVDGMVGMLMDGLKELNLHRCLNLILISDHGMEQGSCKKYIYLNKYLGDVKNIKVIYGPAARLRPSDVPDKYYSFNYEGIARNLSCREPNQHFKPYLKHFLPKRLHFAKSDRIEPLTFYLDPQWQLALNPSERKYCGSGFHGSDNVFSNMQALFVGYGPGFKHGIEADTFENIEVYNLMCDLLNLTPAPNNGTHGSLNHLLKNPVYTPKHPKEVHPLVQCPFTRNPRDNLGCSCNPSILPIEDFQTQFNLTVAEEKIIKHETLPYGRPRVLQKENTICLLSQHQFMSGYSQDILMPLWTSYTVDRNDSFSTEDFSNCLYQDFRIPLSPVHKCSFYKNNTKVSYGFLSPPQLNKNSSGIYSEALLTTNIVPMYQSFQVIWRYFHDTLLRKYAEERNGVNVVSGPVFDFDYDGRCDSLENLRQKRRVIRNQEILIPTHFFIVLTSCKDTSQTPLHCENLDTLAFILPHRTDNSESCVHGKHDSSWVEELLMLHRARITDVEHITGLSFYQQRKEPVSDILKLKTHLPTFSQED
As to the kind of experiment: Inhibition of human NPP1 using pNP-TMP substrate relative to control. Conditions: concentration not given here. The essentials:
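Extract of COS-7 cells transfected with human NPP1, preincubated 3 min at 37 °C in 1 mM CaCl2, 140 mM NaCl, 5 mM KCl, 50 mM Tris pH 8.5; started with 100 μM pNP-TMP, compound 100 μM; p-nitrophenol read at 410 nm after 15 min; activity without compound = 100%; mean ± SD, three experiments in triplicate.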

The target in data set [4] is T4, Ectonucleoside triphosphate diphosphohydrolase 2 (Homo sapiens) (UniProt Q9Y5L3).
T4 sequence (whole entry): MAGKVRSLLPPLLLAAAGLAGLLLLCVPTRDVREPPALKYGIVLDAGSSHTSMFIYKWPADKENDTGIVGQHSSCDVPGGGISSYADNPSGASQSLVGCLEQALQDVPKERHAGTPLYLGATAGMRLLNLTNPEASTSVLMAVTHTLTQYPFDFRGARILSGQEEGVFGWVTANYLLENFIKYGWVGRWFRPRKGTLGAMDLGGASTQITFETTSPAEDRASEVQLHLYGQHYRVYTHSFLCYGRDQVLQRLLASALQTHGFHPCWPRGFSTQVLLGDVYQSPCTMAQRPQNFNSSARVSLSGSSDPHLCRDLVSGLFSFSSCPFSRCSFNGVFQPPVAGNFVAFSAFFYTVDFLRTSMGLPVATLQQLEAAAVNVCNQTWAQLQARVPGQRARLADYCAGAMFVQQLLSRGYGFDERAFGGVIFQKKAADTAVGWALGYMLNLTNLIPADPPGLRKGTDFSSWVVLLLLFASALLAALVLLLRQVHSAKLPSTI
The experiment in a line: Inhibition of recombinant human NTPDase2 transfected in COS-7 cells using ATP substrate at 100 uM relative to control. The format is cell-based. A digest of the protocol:
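Extracts of COS-7 cells expressing human NTPDase2, preincubated 3 min at 37 °C in 5 mM CaCl2/80 mM Tris pH 7.4; ATP and compound both 100 μM; stopped at 15 min with malachite green, Pi at 630 nm; ATP alone set as 100%; mean ± SD of three experiments in triplicate.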

Data set [5] deals with T5, Ectonucleoside triphosphate diphosphohydrolase 2 (Homo sapiens, UniProt Q9Y5L3).
T5 sequence (Q9Y5L3 whole entry): T4 sequence (whole entry)
The experiment in a line: Inhibition of recombinant human NTPDase2 transfected in COS-7 cells using ATP substrate. In kind it is cell-based.

Data set [6] addresses 5'-nucleotidase (Homo sapiens) (UniProt P21589). As to the kind of experiment: Inhibition of AMPase activity of human ecto-5'-nucleotidase using AMP substrate relative to control. Conditions: concentration not given here. A digest of the protocol: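 Human ecto-5′-nucleotidase in protein extracts of transfected COS-7 cells; 3 min preincubation at 37 °C in 5 mM CaCl2/80 mM Tris pH 7.4 (or Tris-Ringer); started with 100 μM AMP, compound also 100 μM; stopped after 15 min with malachite green, Pi read at 630 nm; activity without compound set as 100%; mean ± SD, three experiments in triplicate.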

Data set [7] concerns the target T6, NTPDase2 (ectonucleoside triphosphate diphosphohydrolase 2) (Homo sapiens, UniProt Q9Y5L3).
T6 sequence (Q9Y5L3 whole entry): T4 sequence (whole entry)
The experiment in a line: Stability assessed as human NTPDase2-mediated compound hydrolysis. As to conditions: human NTPDase2 enzyme, read-out: Drug degradation. The format is ADME. A digest of the protocol:
as §1

The nature of data set [8]: Stability assessed as human compound hydrolysis. As to conditions: read-out: Drug degradation.

Structures are written as SMILES. Bounds are passed on as bounds.

In general, inhibition refers to the relative decrease from the control value, in per cent. As a reminder, the IC50 is the point on the concentration scale where inhibition reaches its midpoint. For orientation: Ki means the dissociation constant of the complex between target and ligand, obtained from inhibition or displacement.

5'-nucleotidase (Homo sapiens), sequence (P21589 whole entry): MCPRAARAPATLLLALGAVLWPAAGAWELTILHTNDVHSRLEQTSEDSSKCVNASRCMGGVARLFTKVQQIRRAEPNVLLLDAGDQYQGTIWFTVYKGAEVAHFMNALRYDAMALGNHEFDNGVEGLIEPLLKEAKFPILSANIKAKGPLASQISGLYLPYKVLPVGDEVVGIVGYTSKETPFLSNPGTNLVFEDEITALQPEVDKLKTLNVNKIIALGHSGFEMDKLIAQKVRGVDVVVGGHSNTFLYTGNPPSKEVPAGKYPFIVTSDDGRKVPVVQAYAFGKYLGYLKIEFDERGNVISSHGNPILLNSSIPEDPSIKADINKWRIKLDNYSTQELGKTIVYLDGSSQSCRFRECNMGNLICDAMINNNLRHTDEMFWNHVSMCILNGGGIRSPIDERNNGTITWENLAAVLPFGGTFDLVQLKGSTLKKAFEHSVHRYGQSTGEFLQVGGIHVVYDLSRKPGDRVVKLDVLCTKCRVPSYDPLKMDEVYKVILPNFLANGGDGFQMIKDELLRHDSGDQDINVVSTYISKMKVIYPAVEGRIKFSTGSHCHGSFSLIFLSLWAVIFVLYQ

For the compound `CCCCCCSc1nc(N)c2ncn([C@@H]3O[C@H](COP(=O)(O)OP(=O)(O)CP(=O)(O)O)[C@@H](O)[C@H]3O)c2n1`, the metabolised stood at 0.8% in data set [1], 2.3% in data set [2] and 2.8% in data set [7]. Also, the inhibition in data set [3] was greater than 50%; in data set [4] it was 70%; in data set [6], 10%. The IC50 in data set [5] is 40 µM. In addition, the Ki in data set [5] is 21 µM.

As to `O=P(O)(O)OC[C@H]1O[C@@H](n2cnc3c(N(Cc4ccccc4)Cc4ccccc4)ncnc32)[C@H](O)[C@@H]1O`, the metabolised came out at 10% in data set [1], 5% in data set [8], 6% in data set [2] and 3% in data set [7]. Besides, the inhibition in data set [4] is 10%.

`CN(C)c1ncnc2c1ncn2[C@@H]1O[C@H](COP(=O)(O)O)[C@@H](O)[C@H]1O`: the metabolised is 4% in data set [1], 2% in data set [8], 0% in data set [2] and 0% in data set [7].

For the compound `CNc1ncnc2c1ncn2[C@@H]1O[C@H](COP(=O)(O)OP(=O)(O)OP(=O)(O)O)[C@@H](O)[C@H]1O`, the metabolised stood at 87% in data set [2] and 77% in data set [7].

For the compound `CCCCCCSc1nc(N)c2nnn([C@@H]3O[C@H](COP(=O)(O)OP(=O)(O)OP(=O)(O)O)[C@@H](O)[C@H]3O)c2n1`, the results for the metabolised in data set [2] and in data set [7] were 44% and 11.5%, respectively.

Consider `Nc1ncnc2c1nnn2[C@@H]1O[C@H](COP(=O)(O)OP(=O)(O)OP(=O)(O)O)[C@@H](O)[C@H]1O`, for which the metabolised in data set [2] amounted to 73%; in data set [7], 38.5%.

Regarding `CCN(CC)c1ncnc2c1ncn2[C@@H]1O[C@H](COP(=O)(O)OP(=O)(O)OP(=O)(O)O)[C@@H](O)[C@H]1O`, the metabolised in data set [1] amounted to 2%; in data set [8] it was 20%; in data set [2] it was 22%; in data set [7], 0%. Besides, the inhibition in data set [4] worked out at 42%.

`CN(C)c1ncnc2c1ncn2[C@@H]1O[C@H](COP(=O)(O)OP(=O)(O)OP(=O)(O)O)[C@@H](O)[C@H]1O`: the results for the metabolised in data set [2] and in data set [7] were 74% and 73%, respectively.

On to `O=P(O)(O)OP(=O)(O)OP(=O)(O)OC[C@H]1O[C@@H](n2cnc3c(N(Cc4ccccc4)Cc4ccccc4)ncnc32)[C@H](O)[C@@H]1O`, for which the metabolised in data set [1] stood at 8%; in data set [8] it was 13%; in data set [2], 14%; in data set [7], 3%. Further, in data set [4], the inhibition came out at 0%.
